Among the data in ChEMBL document CHEMBL3853281, “Pregnane-10,2-carbolactones from a Hawaiian Marine Sponge in the Genus Myrmekioderma” (J Nat Prod, 2016) are fold induction, Activity and IC50 values, retold here.

Broadly, the IC50 is the concentration at which inhibition is half-maximal.

Data set [1] concerns the target T1, PXR (NR1I2); CYP3A4 gene expression (Homo sapiens, UniProt O75469).
T1 sequence (O75469 whole entry): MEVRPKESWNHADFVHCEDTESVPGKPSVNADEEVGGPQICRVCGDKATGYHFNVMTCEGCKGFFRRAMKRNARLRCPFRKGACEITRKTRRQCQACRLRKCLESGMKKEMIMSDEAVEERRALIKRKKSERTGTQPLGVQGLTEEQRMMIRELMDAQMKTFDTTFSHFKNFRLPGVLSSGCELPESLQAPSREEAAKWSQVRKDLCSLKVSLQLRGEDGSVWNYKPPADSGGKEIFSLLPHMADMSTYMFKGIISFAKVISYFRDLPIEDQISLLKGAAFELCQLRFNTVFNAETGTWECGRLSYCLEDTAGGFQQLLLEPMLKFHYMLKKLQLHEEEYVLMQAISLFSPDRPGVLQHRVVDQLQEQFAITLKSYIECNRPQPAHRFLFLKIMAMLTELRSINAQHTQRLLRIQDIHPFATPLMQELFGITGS
In words: Activation of human PXR expressed in human DPX2 cells assessed as induction of CYP3A4 gene expression at 40 uM measured after 24 hrs by luciferase reporter gene assay relative to control. It is filed as cell-based. As to conditions: DPX2 cells expressing human PXR, read-out: FC. Summed up: (§1)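 DPX2 cells stably carrying human PXR (NR1I2) and a luciferase reporter under two human CYP3A4 promoters. Cells were seeded, treated 24 h later with six compound concentrations in duplicate wells, then incubated 24 h more. Viable cells were counted by a fluorescent cytotoxicity read in the same wells, then luciferase (ONE-Glo) was read. Fold activation is relative to DMSO vehicle-treated cells.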

For data set [2], the target named is T2, Nuclear receptor subfamily 1 group I member 2 (Homo sapiens, UniProt O75469).
T2 sequence (O75469 whole entry): T1 sequence (O75469 whole entry)
Nature of the data set: Activation of human PXR expressed in human DPX2 cells assessed as induction of CYP3A4 gene expression at 4 uM measured after 24 hrs by luciferase reporter gene assay relative to rifampicin. The settings on record: dpx2, 24 h. It is filed as cell-based. Summed up: (§2)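 PXR reporter run in stable DPX2 cells expressing human PXR with a luciferase reporter linked to two human CYP3A4 promoters. Compound (six concentrations, duplicate wells) was added 24 h after seeding, with a further 24 h incubation. Viability was read first, then luciferase in the same wells. Rifampicin was the reference at seven concentrations; activation is given as % of rifampicin response, with rifampicin at 10 μM.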

In data set [3] the target is T1, PXR (NR1I2); CYP3A4 gene expression. Nature of the data set: Activation of human PXR expressed in human DPX2 cells assessed as induction of CYP3A4 gene expression at 10 uM measured after 24 hrs by luciferase reporter gene assay relative to control. It is filed as cell-based. The settings on record: DPX2 cells expressing human PXR, read-out: FC. The method, boiled down: as §1
For orientation: A reporter such as luciferase makes a cellular process visible.

Data set [4] shares this target. Nature of the data set: Activation of human PXR expressed in human DPX2 cells assessed as induction of CYP3A4 gene expression at 0.4 uM measured after 24 hrs by luciferase reporter gene assay relative to control. It counts as cell-based. As to conditions: DPX2 cells expressing human PXR, read-out: FC. Summed up: as §1
The target is the same in data set [5]. In words: Activation of human PXR expressed in human DPX2 cells assessed as induction of CYP3A4 gene expression at 4 uM measured after 24 hrs by luciferase reporter gene assay relative to control. It is filed as cell-based. The settings on record: DPX2 cells expressing human PXR, read-out: FC. Summed up: as §1
For data set [6], the target named is T2, Nuclear receptor subfamily 1 group I member 2. In words: Activation of human PXR expressed in human DPX2 cells assessed as induction of CYP3A4 gene expression at 0.1 uM measured after 24 hrs by luciferase reporter gene assay relative to rifampicin. As to conditions: dpx2, 24 h. It counts as cell-based. Summed up: as §2
Data set [7] shares this target. In words: Activation of human PXR expressed in human DPX2 cells assessed as induction of CYP3A4 gene expression at 1 uM measured after 24 hrs by luciferase reporter gene assay relative to rifampicin. It is filed as cell-based. The settings on record: dpx2, 24 h. The method, boiled down: as §2
Data set [8] shares this target. In words: Activation of human PXR expressed in human DPX2 cells assessed as induction of CYP3A4 gene expression at 40 uM measured after 24 hrs by luciferase reporter gene assay relative to rifampicin. It counts as cell-based. As to conditions: dpx2, 24 h. The method, boiled down: as §2
Data set [9] shares this target. Nature of the data set: Activation of human PXR expressed in human DPX2 cells assessed as induction of CYP3A4 gene expression at 10 uM measured after 24 hrs by luciferase reporter gene assay relative to rifampicin. It is filed as cell-based. The settings on record: dpx2, 24 h. The method, boiled down: as §2
Data set [10] deals with T1, PXR (NR1I2); CYP3A4 gene expression. Nature of the data set: Activation of human PXR expressed in human DPX2 cells assessed as induction of CYP3A4 gene expression at 0.1 uM measured after 24 hrs by luciferase reporter gene assay relative to control. It counts as cell-based. As to conditions: DPX2 cells expressing human PXR, read-out: FC. Summed up: as §1
Data set [11] addresses T2, Nuclear receptor subfamily 1 group I member 2. In words: Activation of human PXR expressed in human DPX2 cells assessed as induction of CYP3A4 gene expression at 0.4 uM measured after 24 hrs by luciferase reporter gene assay relative to rifampicin. The settings on record: dpx2, 24 h. It is filed as cell-based. Summed up: as §2
Data set [12] deals with T1, PXR (NR1I2); CYP3A4 gene expression. Nature of the data set: Activation of human PXR expressed in human DPX2 cells assessed as induction of CYP3A4 gene expression at 1 uM measured after 24 hrs by luciferase reporter gene assay relative to control. It counts as cell-based. As to conditions: DPX2 cells expressing human PXR, read-out: FC. Summed up:
as §1

Data set [13] deals with Beta-secretase 1 (Homo sapiens, UniProt P56817). In words: Inhibition of BACE1 (unknown origin) assessed as cleavage of amyloid precursor protein by beta-galactosidase enzyme complementation assay.

The structures appear in SMILES notation.

Sequence of Beta-secretase 1 (P56817 whole entry): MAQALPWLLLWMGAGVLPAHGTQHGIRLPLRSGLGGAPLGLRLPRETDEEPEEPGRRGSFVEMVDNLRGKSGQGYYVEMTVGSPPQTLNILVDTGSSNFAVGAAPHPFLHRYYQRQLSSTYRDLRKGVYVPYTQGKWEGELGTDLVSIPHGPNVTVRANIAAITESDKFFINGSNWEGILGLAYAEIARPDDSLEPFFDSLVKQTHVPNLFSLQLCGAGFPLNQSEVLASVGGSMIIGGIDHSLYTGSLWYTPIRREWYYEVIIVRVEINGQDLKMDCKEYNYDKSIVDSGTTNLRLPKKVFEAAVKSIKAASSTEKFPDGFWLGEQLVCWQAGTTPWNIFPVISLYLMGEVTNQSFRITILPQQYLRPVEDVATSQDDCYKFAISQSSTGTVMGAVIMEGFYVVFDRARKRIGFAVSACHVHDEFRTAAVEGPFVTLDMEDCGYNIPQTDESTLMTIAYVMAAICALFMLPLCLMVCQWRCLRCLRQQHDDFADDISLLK

Take `C/C=C1\CC[C@H]2[C@@H]3CC=C4[C@@H](O)[C@@H](O)[C@@H]5C[C@]4(C(=O)O5)[C@H]3CC[C@]12C`: the fold induction at 24 h, 40 µM in data set [1] turned out to be 3.7. The Activity amounted to 2% in data set [2]; 3% in data set [6]; 2% in data set [7]; 28% in data set [8]; 6% in data set [9]; 4% in [11]. For the same compound, in [3], the fold induction at 24 h, 10 µM turned out to be 1.6. The fold induction at 24 h, 0.4 µM in [4] was found to be 1.4. Moreover, in data set [5], the fold induction at 24 h, 4 µM worked out at 1.2. Also, the fold induction at 24 h, 0.1 µM in [10] was 1.3. For the same compound, the fold induction at 24 h, 1 µM in data set [12] came to 1.2.

Regarding `CC[C@]1(C)CCC2=C1CC[C@H]1[C@H]2C[C@@H](Cl)C2=C[C@@H](O)[C@@H]3C[C@@]21C(=O)O3`, the half-inhibitory concentration (IC50) in data set [13] came to 82 µM.
